The source of these data is ChEMBL document CHEMBL1156816, “Antiangiogenic effect of dual/selective alpha(5)beta(1)/alpha(v)beta(3) integrin antagonists designed on partially modified retro-inverso cyclotetrapeptide mimetics” (J Med Chem, 2010).

The test system of series [1] is HUVEC. The series is described as follows: Antiangiogenic activity in HUVEC on Matrigel assessed as reduction of bFGF-induced tube branches measured per square mm at 10 uM after 16 hrs by microscopic analysis. It counts as functional. A digest of the protocol: (§1)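 HUVEC (passages 2-7, cultured in EGM) seeded at 5000 cells/well on Matrigel-precoated wells with test compound, with or without bFGF 30 ng/mL. Vehicle up to 1% DMSO in medium. Incubated 16 h at 37 °C. Capillary-like tubes examined by microscopy with camera and counted as tubes per square millimeter. Quadruplicate, repeated three times; mean ± SEM; Newman-Keuls test after ANOVA.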

Series [2] addresses T1, Integrin alpha-V/beta-3 (Homo sapiens, UniProt P05106+P06756). As to the kind of experiment: Inhibition of alphavbeta3 integrin-mediated cell adhesion in human SK-MEL-24 cells on fibronectin coated plate after 30 mins. Format: cell-based.
For the next series, the target named is Integrin alpha-5/beta-1 (Homo sapiens, UniProt P05556+P08648). As to the kind of experiment: Inhibition of alpha5beta1 integrin-mediated cell adhesion in human K562 cells on fibronectin coated plate after 30 mins. It counts as cell-based. The method, boiled down: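 Wells coated overnight at 4 °C with fibronectin or vitronectin (10 μg/mL). Cells were preincubated 30 min at room temperature with compound (≤1% DMSO), then plated at 50000/well and left 1 h at room temperature. After PBS wash, adherent cells were quantified by hexosaminidase substrate read at 405 nm against a calibration curve. Quadruplicate, ≥3 repeats; IC50 calculated.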

In series [3] the test system is HUVEC. As to the kind of experiment: Cytotoxicity against HUVEC assessed as change in cell morphology at 1 uM after 16 hrs by flow cytometry using Annexin V/propidium staining. It counts as cell-based. Particulars: human. The method, boiled down:
(§2)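 HUVEC exposed 16 h to 1 or 10 μM cyclopeptide; morphology examined. For flow cytometry, cells were detached and fixed 15 min in 1% paraformaldehyde, then PBS-washed. They were resuspended in 10 mM Hepes/NaOH pH 7.4, 140 mM NaCl, 5 mM CaCl₂ with Annexin-V-Fluos and propidium iodide, kept 15 min at room temperature in the dark, then analyzed for intact, apoptotic and necrotic cells.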

In series [4] the target is T1, Integrin alpha-V/beta-3. The series is described as follows: Inhibition of alphavbeta3 integrin-mediated cell adhesion in HUVEC on vitronectin coated plate after 30 mins.
Series [5] has as its system HUVEC. The series is described as follows: Cytotoxicity against HUVEC assessed as increase in level of necrotic cells at 10 uM after 16 hrs by flow cytometry using Annexin V/propidium staining. Format: cell-based. Particulars: human. A digest of the protocol:
as §2
On the technique in general: In flow cytometry, cells or beads pass a laser one at a time.

Series [6] deals with HUVEC. As to the kind of experiment: Cytotoxicity against HUVEC assessed as change in cell morphology at 10 uM after 16 hrs by flow cytometry using Annexin V/propidium staining. Format: cell-based. Particulars: human. The method, boiled down: as §2
Series [7] concerns HUVEC. As to the kind of experiment: Cytotoxicity against HUVEC assessed as increase in level of necrotic cells at 1 uM after 16 hrs by flow cytometry using Annexin V/propidium staining. Format: cell-based. Particulars: human. A digest of the protocol: as §2
The test system of series [8] is HUVEC. The series is described as follows: Inhibition of bFGF-induced angiogenesis in HUVEC on Matrigel assessed as number of tube branches at 100 to 500 nM after 16 hrs by microscopic analysis. Format: functional, cell-based. Particulars: Homo sapiens. The method, boiled down:
as §1

For series [9], the system named is HUVEC. As to the kind of experiment: Inhibition of bFGF-induced angiogenesis in HUVEC cells on Matrigel assessed as number of tube branches at 10 nM after 16 hrs by microscopic analysis. Format: functional, cell-based. As to conditions: Homo sapiens. The method, boiled down: as §1
Series [10] relates to HUVEC. As to the kind of experiment: Inhibition of bFGF-induced angiogenesis in HUVEC on Matrigel assessed as endothelial morphogenesis at 1 uM after 16 hrs by microscopic analysis. It counts as functional, cell-based. Particulars: Homo sapiens. The method, boiled down: as §1
The test system of series [11] is HUVEC. As to the kind of experiment: Antiangiogenic activity in HUVEC on Matrigel assessed as inhibition of bFGF-induced tube formation at 1 uM after 16 hrs. Format: functional, cell-based. As to conditions: Homo sapiens. The method, boiled down: as §1
The mark [12] stands for this setting: in the assay text read “at 1 uM” for “at 10 uM”.

Activity calls are given as the source filed them. The calls are words filed in the database; no cut-off is given here. Non-standard residues stand in square brackets, D forms with d. Residues, ends and D or L forms follow the SMILES beside them. Bounds are passed on as bounds.

T1 sequence (P05106 27-788 limits assumed): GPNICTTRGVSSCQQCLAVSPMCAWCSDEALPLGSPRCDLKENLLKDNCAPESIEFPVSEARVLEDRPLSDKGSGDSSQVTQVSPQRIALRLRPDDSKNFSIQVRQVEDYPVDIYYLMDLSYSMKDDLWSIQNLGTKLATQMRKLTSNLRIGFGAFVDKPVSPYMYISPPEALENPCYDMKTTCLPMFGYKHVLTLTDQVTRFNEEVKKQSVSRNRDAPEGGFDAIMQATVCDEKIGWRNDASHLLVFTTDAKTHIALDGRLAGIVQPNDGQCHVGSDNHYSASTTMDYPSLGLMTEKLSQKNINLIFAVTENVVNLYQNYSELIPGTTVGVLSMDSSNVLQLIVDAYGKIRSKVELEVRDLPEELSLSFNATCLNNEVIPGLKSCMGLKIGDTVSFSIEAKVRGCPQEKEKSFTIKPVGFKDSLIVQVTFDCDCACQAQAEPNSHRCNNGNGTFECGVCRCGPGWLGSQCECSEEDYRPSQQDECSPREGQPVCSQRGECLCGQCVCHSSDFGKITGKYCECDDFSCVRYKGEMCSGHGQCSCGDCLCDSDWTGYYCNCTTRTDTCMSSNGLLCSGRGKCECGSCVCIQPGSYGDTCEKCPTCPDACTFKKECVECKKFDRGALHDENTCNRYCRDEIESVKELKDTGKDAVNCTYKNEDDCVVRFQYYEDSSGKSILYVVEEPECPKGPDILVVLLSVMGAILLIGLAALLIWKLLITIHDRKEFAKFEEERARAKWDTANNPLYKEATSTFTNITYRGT
T1 sequence (P06756 31-889 limits assumed): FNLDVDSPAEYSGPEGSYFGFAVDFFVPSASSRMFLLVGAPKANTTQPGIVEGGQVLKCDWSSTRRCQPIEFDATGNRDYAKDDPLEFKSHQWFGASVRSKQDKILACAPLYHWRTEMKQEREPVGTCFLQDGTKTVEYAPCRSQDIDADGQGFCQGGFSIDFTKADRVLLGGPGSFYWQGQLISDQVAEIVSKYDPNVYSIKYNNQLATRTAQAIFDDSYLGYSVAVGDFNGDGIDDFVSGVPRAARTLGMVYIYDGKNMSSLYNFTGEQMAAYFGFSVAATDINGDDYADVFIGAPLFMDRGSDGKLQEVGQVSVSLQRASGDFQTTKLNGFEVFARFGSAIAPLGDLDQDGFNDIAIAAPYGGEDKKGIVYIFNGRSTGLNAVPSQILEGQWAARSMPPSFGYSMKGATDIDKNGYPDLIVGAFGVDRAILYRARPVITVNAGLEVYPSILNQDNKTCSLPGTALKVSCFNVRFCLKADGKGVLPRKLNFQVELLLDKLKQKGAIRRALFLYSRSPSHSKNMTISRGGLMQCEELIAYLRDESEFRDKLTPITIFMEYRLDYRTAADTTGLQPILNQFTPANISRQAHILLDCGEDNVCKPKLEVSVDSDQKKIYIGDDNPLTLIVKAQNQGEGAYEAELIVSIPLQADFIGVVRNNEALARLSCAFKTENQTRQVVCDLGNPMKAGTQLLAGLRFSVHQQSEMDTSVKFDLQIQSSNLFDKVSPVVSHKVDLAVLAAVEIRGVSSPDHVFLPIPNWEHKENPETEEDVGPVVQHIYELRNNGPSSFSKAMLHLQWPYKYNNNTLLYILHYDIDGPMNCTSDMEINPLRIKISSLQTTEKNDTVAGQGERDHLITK
T1 sequence (P06756 891-1048 limits assumed): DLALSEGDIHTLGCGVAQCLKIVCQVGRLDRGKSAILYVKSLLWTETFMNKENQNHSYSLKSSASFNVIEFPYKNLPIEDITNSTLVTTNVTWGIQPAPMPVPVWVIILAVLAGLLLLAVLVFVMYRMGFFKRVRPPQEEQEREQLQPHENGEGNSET
Integrin alpha-5/beta-1, sequence (P05556 21-798 limits assumed): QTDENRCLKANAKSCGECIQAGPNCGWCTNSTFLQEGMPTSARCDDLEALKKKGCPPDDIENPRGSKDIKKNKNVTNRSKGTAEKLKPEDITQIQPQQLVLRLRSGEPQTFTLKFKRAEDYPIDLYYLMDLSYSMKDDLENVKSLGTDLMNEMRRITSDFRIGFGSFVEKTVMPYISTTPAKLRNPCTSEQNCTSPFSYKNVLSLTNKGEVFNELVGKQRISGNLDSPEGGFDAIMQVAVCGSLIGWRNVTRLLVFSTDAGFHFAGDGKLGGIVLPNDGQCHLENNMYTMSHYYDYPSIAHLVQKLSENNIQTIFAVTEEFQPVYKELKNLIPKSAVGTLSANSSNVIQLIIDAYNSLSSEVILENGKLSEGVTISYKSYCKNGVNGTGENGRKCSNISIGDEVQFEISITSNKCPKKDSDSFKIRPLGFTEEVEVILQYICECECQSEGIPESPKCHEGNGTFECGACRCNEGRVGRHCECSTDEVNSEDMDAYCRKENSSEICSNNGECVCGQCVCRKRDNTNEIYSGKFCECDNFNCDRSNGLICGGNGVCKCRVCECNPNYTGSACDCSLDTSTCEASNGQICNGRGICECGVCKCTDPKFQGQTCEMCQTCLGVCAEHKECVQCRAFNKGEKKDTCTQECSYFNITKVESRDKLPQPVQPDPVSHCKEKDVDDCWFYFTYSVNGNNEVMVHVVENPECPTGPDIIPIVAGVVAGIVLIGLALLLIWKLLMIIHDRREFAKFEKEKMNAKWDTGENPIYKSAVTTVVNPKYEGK
Integrin alpha-5/beta-1, sequence (P08648 42-894 limits assumed): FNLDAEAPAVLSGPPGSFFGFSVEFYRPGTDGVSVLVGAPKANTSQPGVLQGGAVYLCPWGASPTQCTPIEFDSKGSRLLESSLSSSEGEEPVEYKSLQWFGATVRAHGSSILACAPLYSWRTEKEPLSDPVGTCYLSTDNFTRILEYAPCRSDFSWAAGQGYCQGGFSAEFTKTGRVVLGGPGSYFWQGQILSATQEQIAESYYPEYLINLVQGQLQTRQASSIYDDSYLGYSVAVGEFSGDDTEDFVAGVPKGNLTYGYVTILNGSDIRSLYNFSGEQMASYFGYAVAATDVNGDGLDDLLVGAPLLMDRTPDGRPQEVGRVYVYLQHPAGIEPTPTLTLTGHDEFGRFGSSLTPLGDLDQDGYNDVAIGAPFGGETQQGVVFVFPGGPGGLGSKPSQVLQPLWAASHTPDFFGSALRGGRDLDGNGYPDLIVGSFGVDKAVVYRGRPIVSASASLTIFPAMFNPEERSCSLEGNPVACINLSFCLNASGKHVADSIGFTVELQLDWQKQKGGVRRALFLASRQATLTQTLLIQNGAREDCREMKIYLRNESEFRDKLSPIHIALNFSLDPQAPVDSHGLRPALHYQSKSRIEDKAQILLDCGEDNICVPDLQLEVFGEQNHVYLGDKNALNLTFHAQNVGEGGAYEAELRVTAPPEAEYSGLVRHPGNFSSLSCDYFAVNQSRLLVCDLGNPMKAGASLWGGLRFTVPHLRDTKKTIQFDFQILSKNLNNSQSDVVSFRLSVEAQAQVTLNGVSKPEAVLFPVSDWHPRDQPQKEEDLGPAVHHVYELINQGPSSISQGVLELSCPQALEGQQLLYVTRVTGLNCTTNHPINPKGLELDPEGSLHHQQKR
Integrin alpha-5/beta-1, sequence (P08648 895-1049 limits assumed): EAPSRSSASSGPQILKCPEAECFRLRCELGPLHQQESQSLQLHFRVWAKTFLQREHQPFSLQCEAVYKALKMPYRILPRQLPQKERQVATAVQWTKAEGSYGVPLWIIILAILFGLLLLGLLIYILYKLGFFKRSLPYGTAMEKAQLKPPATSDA

In the case of `N=C(N)NCCC[C@H]1NC(=O)CC(=O)N[C@H](CC(=O)O)C(=O)N[C@H](Cc2ccccc2)CNC1=O`, the result with HUVEC [1] (Homo sapiens) was inactive.

With `NC(N)=NCCC[C@H]1NC(=O)CC(=O)N[C@H](CC(=O)O)C(=O)N[C@H](Cc2ccccc2)CNC1=O`, the half-maximal inhibitory concentration (IC50) against Integrin alpha-V/beta-3 [2], at Integrin alpha-5/beta-1 and at Integrin alpha-V/beta-3 [4] was more than 100 µM throughout. The Activity result with HUVEC [3], in the series with HUVEC [5], in the series on HUVEC [6] and in the series on HUVEC [7] was “Non-toxic” each time.

In the case of `NC(N)=NCCC[C@@H]1NC(=O)CC(=O)N[C@@H](CC(=O)O)C(=O)N[C@H](Cc2ccccc2)CNC1=O`, the IC50 worked out at 0.18 µM at Integrin alpha-V/beta-3 [2], 0.024 µM at Integrin alpha-5/beta-1 and 0.24 µM on Integrin alpha-V/beta-3 [4]. The Activity result with HUVEC [3], in the series on HUVEC [5], in the series on HUVEC [6] and in the series on HUVEC [7] was “Non-toxic” in each case.

For the compound `CC(C)[C@@H]1NC(=O)[C@@H](Cc2ccccc2)NC(=O)[C@H](CC(=O)O)NC(=O)[C@H](C)NC(=O)[C@H](CCCN=C(N)N)NC1=O` (cyclo(AD[dF]VR)), the IC50 against Integrin alpha-V/beta-3 [2], against Integrin alpha-5/beta-1 and against Integrin alpha-V/beta-3 [4] was more than 100 µM in each case.

`N=C(N)NCCC[C@H]1NC(=O)CC(=O)N[C@@H](CC(=O)O)C(=O)N[C@@H](Cc2ccccc2)CNC1=O`: the 50% inhibitory concentration (IC50) at Integrin alpha-V/beta-3 [2] was 2.3 µM; at Integrin alpha-5/beta-1, 4.7 µM; against Integrin alpha-V/beta-3 [4] it was 1.5 µM. Further, the Activity entry in the series on HUVEC [3], in the series on HUVEC [5], with HUVEC [6] and in the series with HUVEC [7] was “Non-toxic” in each case. For the same compound, in the series on HUVEC [1] (Homo sapiens), the outcome was inactive.

In the case of `NC(N)=NCCC[C@H]1NC(=O)CC(=O)N[C@H](CC(=O)O)C(=O)N[C@@H](Cc2ccccc2)CNC1=O`, the IC50 at Integrin alpha-V/beta-3 [2], at Integrin alpha-5/beta-1 and on Integrin alpha-V/beta-3 [4] was more than 100 µM in each case. In addition, the Activity result with HUVEC [3], with HUVEC [5], in the series with HUVEC [6] and in the series with HUVEC [7] was “Non-toxic” throughout.

For the compound `N=C(N)NCCC[C@H]1NC(=O)CC(=O)N[C@H](CC(=O)O)C(=O)N[C@@H](Cc2ccccc2)CNC1=O`, the outcome with HUVEC [1] (Homo sapiens) was inactive.

On to `N=C(N)NCCC[C@H]1NC(=O)CC(=O)N[C@@H](CC(=O)O)C(=O)N[C@H](Cc2ccccc2)CNC1=O`, for which the outcome in the series on HUVEC [1] (Homo sapiens) was inactive.

With `N=C(N)NCCC[C@@H]1NC(=O)CC(=O)N[C@H](CC(=O)O)C(=O)N[C@H](Cc2ccccc2)CNC1=O`, the 50% inhibitory concentration (IC50) at Integrin alpha-V/beta-3 [2] was found to be 2.1 µM; against Integrin alpha-5/beta-1 it was 1.3 µM; at Integrin alpha-V/beta-3 [4], 0.92 µM. Moreover, the Activity result in the series on HUVEC [3], in the series with HUVEC [5], in the series with HUVEC [6] and in the series on HUVEC [7] was “Non-toxic” throughout. Moreover, the outcome with HUVEC [1] (Homo sapiens) was inactive.

The compound `CC(C)[C@@H]1NC(=O)[C@@H](Cc2ccccc2)NC(=O)[C@H](CC(=O)O)NC(=O)CNC(=O)[C@H](CCCN=C(N)N)NC1=O` [CYCLORGDFV] had an IC50 against Integrin alpha-5/beta-1 of 34.7 µM.

With `NC(N)=NCCC[C@H]1NC(=O)CC(=O)N[C@@H](CC(=O)O)C(=O)N[C@H](Cc2ccccc2)CNC1=O`, the half-maximal inhibitory concentration (IC50) against Integrin alpha-V/beta-3 [2], at Integrin alpha-5/beta-1 and at Integrin alpha-V/beta-3 [4] was more than 100 µM throughout. In addition, the Activity entry in the series on HUVEC [3], in the series with HUVEC [5], in the series with HUVEC [6] and in the series with HUVEC [7] was “Non-toxic” in each case.

As for `N=C(N)NCCC[C@@H]1NC(=O)CC(=O)N[C@@H](CC(=O)O)C(=O)N[C@@H](Cc2ccccc2)CNC1=O`, the outcome with HUVEC [8] and in the series with HUVEC [9] was inactive. The values for the IC50 against Integrin alpha-V/beta-3 [2], on Integrin alpha-5/beta-1 and on Integrin alpha-V/beta-3 [4] were 11 µM, 0.52 µM and 25.2 µM, respectively. The Activity result with HUVEC [3] is recorded as “Non-toxic”; with HUVEC [5], “Non-toxic”; with HUVEC [1] (setting [12]), 6.8; with HUVEC [6] it was “Non-toxic”; with HUVEC [7], “Non-toxic”. For the same compound, the outcome in the series on HUVEC [10] and in the series on HUVEC [11] was Active.

For the compound `N=C(N)NCCC[C@@H]1NC(=O)CC(=O)N[C@H](CC(=O)O)C(=O)N[C@@H](Cc2ccccc2)CNC1=O`, the half-maximal inhibitory concentration (IC50) against Integrin alpha-V/beta-3 [2], against Integrin alpha-5/beta-1 and against Integrin alpha-V/beta-3 [4] was more than 100 µM throughout. Moreover, the Activity result in the series on HUVEC [3], with HUVEC [5], in the series on HUVEC [6] and in the series on HUVEC [7] was “Non-toxic” each time. Moreover, in the series with HUVEC [1] (Homo sapiens), the outcome was inactive.

As to `N=C(N)NCCC[C@@H]1NC(=O)CC(=O)N[C@@H](CC(=O)O)C(=O)N[C@H](Cc2ccccc2)CNC1=O`, the outcome with HUVEC [8] and with HUVEC [9] was inactive. The Activity with HUVEC [1] (setting [12]) worked out at 5.1. In addition, the result in the series with HUVEC [10] and in the series on HUVEC [11] was Active.

As a reminder, the IC50 is the concentration at which inhibition is half-maximal.
